Laboratory results published in ChEMBL document CHEMBL1944570, “Discovery of 4''-ether linked azithromycin-quinolone hybrid series: influence of the central linker on the antibacterial activity” (ACS Med Chem Lett, 2011).
≈ marks a conversion by molar mass, not a printed value.

Tests used:
Format in all cases: functional
Staphylococcus aureus [1] = experiment: Antibacterial activity against constitutive MLS resistant Staphylococcus aureus by agar microdilution method
Outline: (§1)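 MIC by agar microdilution following NCCLS standards; strains drawn from the PLIVA Research Institute culture collection. MIC reported in μg/mL.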

Staphylococcus aureus [2] = experiment: Antibacterial activity against Staphylococcus aureus with inducible resistance to MLS by agar microdilution method; outline: as §1
Streptococcus pneumoniae [3] = experiment: Antibacterial activity against erythromycin-susceptible Streptococcus pneumoniae by agar microdilution method; outline: as §1
Streptococcus pyogenes [4] = experiment: Antibacterial activity against Streptococcus pyogenes with inducible resistance to MLS by agar microdilution method; outline: as §1
Staphylococcus aureus [5] = experiment: Antibacterial activity against efflux mediated macrolide resistant Staphylococcus aureus by agar microdilution method; outline: as §1
Streptococcus pyogenes [6] = experiment: Antibacterial activity against efflux mediated macrolide resistant Streptococcus pyogenes by agar microdilution method; outline: as §1
Streptococcus pyogenes [7] = experiment: Antibacterial activity against erythromycin-susceptible Streptococcus pyogenes by agar microdilution method; outline: as §1
Moraxella catarrhalis = experiment: Antibacterial activity against Moraxella catarrhalis by agar microdilution method
Outline: (§2)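 Agar microdilution MIC per NCCLS standards against strains from the Pliva Research Institute culture collection; values in µg/mL. Panel included erythromycin-susceptible strains and strains with inducible or constitutive MLS resistance.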

Haemophilus influenzae = experiment: Antibacterial activity against Haemophilus influenzae B0529 by agar microdilution method; outline: as §2
Staphylococcus aureus [8] = experiment: Antibacterial activity against erythromycin-susceptible Staphylococcus aureus by agar microdilution method; outline: as §2
Staphylococcus aureus [9] = experiment: Antibacterial activity against ciprofloxacin-resistant Staphylococcus aureus by agar microdilution method; outline: as §1
Streptococcus pyogenes [10] = experiment: Antibacterial activity against constitutive MLS resistant Streptococcus pyogenes by agar microdilution method; outline: as §1
Streptococcus pneumoniae [11] = experiment: Antibacterial activity against constitutive MLS resistant Streptococcus pneumoniae by agar microdilution method; outline: as §1
Streptococcus pneumoniae [12] = experiment: Antibacterial activity against efflux mediated macrolide resistant Streptococcus pneumoniae by agar microdilution method; outline: as §1

SMILES: CCOC(=O)c1cn(CC)c2ccc(N3CCN(CCO[C@H]4[C@H](C)O[C@@H](O[C@H]5[C@H](C)[C@@H](O[C@@H]6O[C@H](C)C[C@H](N(C)C)[C@H]6O)[C@](C)(O)C[C@@H](C)CN(C)[C@H](C)[C@H]6OC(=O)O[C@]6(C)[C@@H](CC)OC(=O)[C@@H]5C)C[C@@]4(C)OC)CC3)cc2c1=O
- MIC (Staphylococcus aureus [1]): > 64 mg/L
- MIC (Staphylococcus aureus [2]): 64 mg/L (≈ 56.6 µM)
- MIC (Streptococcus pneumoniae [3]): ≤ 0.125 mg/L
- MIC (Streptococcus pyogenes [4]): 1 mg/L (≈ 0.885 µM)
- MIC (Staphylococcus aureus [5]): 8 mg/L (≈ 7.08 µM)
- MIC (Streptococcus pyogenes [6]): 16 mg/L (≈ 14.2 µM)
- MIC (Streptococcus pyogenes [7]): ≤ 0.125 mg/L
- MIC (Moraxella catarrhalis): 0.25 mg/L (≈ 0.221 µM)
- MIC (Haemophilus influenzae): 1 mg/L (≈ 0.885 µM)
- MIC (Staphylococcus aureus [8]): 0.5 mg/L (≈ 0.442 µM)
- MIC (Staphylococcus aureus [9]): ≥ 64 mg/L
- MIC (Streptococcus pyogenes [10]): 64 mg/L (≈ 56.6 µM)
- MIC (Streptococcus pneumoniae [11]): 64 mg/L (≈ 56.6 µM)

SMILES: CC[C@H]1OC(=O)[C@H](C)[C@@H](O[C@H]2C[C@@](C)(OC)[C@@H](OCCN3CCN(c4ccc5c(c4)c(=O)c(C(=O)O)cn5CC)CC3)[C@H](C)O2)[C@H](C)[C@@H](O[C@@H]2O[C@H](C)C[C@H](N(C)C)[C@H]2O)[C@](C)(O)C[C@@H](C)CN(C)[C@H](C)[C@H]2OC(=O)O[C@@]21C
- MIC (Staphylococcus aureus [1]): 32 mg/L (≈ 29 µM)
- MIC (Staphylococcus aureus [2]): 16 mg/L (≈ 14.5 µM)
- MIC (Streptococcus pneumoniae [3]): ≤ 0.125 mg/L
- MIC (Streptococcus pyogenes [4]): 4 mg/L (≈ 3.63 µM)
- MIC (Staphylococcus aureus [5]): 2 mg/L (≈ 1.81 µM)
- MIC (Streptococcus pyogenes [6]): 4 mg/L (≈ 3.63 µM)
- MIC (Streptococcus pyogenes [7]): 0.25 mg/L (≈ 0.227 µM)
- MIC (Moraxella catarrhalis): 4 mg/L (≈ 3.63 µM)
- MIC (Haemophilus influenzae): 2 mg/L (≈ 1.81 µM)
- MIC (Staphylococcus aureus [8]): 1 mg/L (≈ 0.907 µM)
- MIC (Staphylococcus aureus [9]): ≥ 64 mg/L
- MIC (Streptococcus pyogenes [10]): 32 mg/L (≈ 29 µM)
- MIC (Streptococcus pneumoniae [11]): 32 mg/L (≈ 29 µM)

SMILES: CC[C@H]1OC(=O)[C@H](C)[C@@H](O[C@H]2C[C@@](C)(OC)[C@@H](OCCNCCNc3cc4c(=O)c(C(=O)O)cn(C5CC5)c4cc3Cl)[C@H](C)O2)[C@H](C)[C@@H](O[C@@H]2O[C@H](C)C[C@H](N(C)C)[C@H]2O)[C@](C)(O)C[C@@H](C)CN(C)[C@H](C)[C@H]2OC(=O)O[C@@]21C
- MIC (Staphylococcus aureus [1]): > 64 mg/L
- MIC (Staphylococcus aureus [2]): 64 mg/L (≈ 57 µM)
- MIC (Streptococcus pneumoniae [3]): ≤ 0.125 mg/L
- MIC (Streptococcus pyogenes [4]): 0.5 mg/L (≈ 0.445 µM)
- MIC (Staphylococcus aureus [5]): 4 mg/L (≈ 3.56 µM)
- MIC (Streptococcus pyogenes [6]): 0.5 mg/L (≈ 0.445 µM)
- MIC (Streptococcus pyogenes [7]): ≤ 0.125 mg/L
- MIC (Moraxella catarrhalis): 0.25 mg/L (≈ 0.223 µM)
- MIC (Haemophilus influenzae): 2 mg/L (≈ 1.78 µM)
- MIC (Staphylococcus aureus [8]): 2 mg/L (≈ 1.78 µM)
- MIC (Staphylococcus aureus [9]): ≥ 64 mg/L
- MIC (Streptococcus pyogenes [10]): 2 mg/L (≈ 1.78 µM)
- MIC (Streptococcus pneumoniae [11]): 64 mg/L (≈ 57 µM)

SMILES: CC[C@H]1OC(=O)[C@H](C)[C@@H](O[C@H]2C[C@@](C)(OC)[C@@H](OCCNCCNc3cc4c(cc3F)c(=O)c(C(=O)O)cn4C3CC3)[C@H](C)O2)[C@H](C)[C@@H](O[C@@H]2O[C@H](C)C[C@H](N(C)C)[C@H]2O)[C@](C)(O)C[C@@H](C)CN(C)[C@H](C)[C@H]2OC(=O)O[C@@]21C
- MIC (Staphylococcus aureus [1]): > 64 mg/L
- MIC (Staphylococcus aureus [2]): 64 mg/L (≈ 57.8 µM)
- MIC (Streptococcus pneumoniae [3]): ≤ 0.125 mg/L
- MIC (Streptococcus pyogenes [4]): 0.25 mg/L (≈ 0.226 µM)
- MIC (Staphylococcus aureus [5]): 4 mg/L (≈ 3.62 µM)
- MIC (Streptococcus pyogenes [6]): 4 mg/L (≈ 3.62 µM)
- MIC (Streptococcus pyogenes [7]): ≤ 0.125 mg/L
- MIC (Moraxella catarrhalis): 0.5 mg/L (≈ 0.452 µM)
- MIC (Haemophilus influenzae): 4 mg/L (≈ 3.62 µM)
- MIC (Streptococcus pneumoniae [12]): 0.25 mg/L (≈ 0.226 µM)
- MIC (Staphylococcus aureus [8]): 4 mg/L (≈ 3.62 µM)
- MIC (Staphylococcus aureus [9]): ≥ 64 mg/L
- MIC (Streptococcus pyogenes [10]): 8 mg/L (≈ 7.23 µM)
- MIC (Streptococcus pneumoniae [11]): 64 mg/L (≈ 57.8 µM)

SMILES: CC[C@H]1OC(=O)[C@H](C)[C@@H](O[C@H]2C[C@@](C)(OC)[C@@H](OCCNCCOCCNc3cc4c(cc3F)c(=O)c(C(=O)O)cn4C3CC3)[C@H](C)O2)[C@H](C)[C@@H](O[C@@H]2O[C@H](C)C[C@H](N(C)C)[C@H]2O)[C@](C)(O)C[C@@H](C)CN(C)[C@H](C)[C@H]2OC(=O)O[C@@]21C
- MIC (Staphylococcus aureus [1]): > 64 mg/L
- MIC (Staphylococcus aureus [2]): 64 mg/L (≈ 55.6 µM)
- MIC (Streptococcus pneumoniae [3]): ≤ 0.125 mg/L
- MIC (Streptococcus pyogenes [4]): 1 mg/L (≈ 0.869 µM)
- MIC (Staphylococcus aureus [5]): 64 mg/L (≈ 55.6 µM)
- MIC (Streptococcus pyogenes [6]): 4 mg/L (≈ 3.48 µM)
- MIC (Streptococcus pyogenes [7]): ≤ 0.125 mg/L
- MIC (Moraxella catarrhalis): 0.5 mg/L (≈ 0.435 µM)
- MIC (Haemophilus influenzae): 4 mg/L (≈ 3.48 µM)
- MIC (Staphylococcus aureus [8]): 8 mg/L (≈ 6.95 µM)
- MIC (Staphylococcus aureus [9]): ≥ 64 mg/L
- MIC (Streptococcus pyogenes [10]): 32 mg/L (≈ 27.8 µM)
- MIC (Streptococcus pneumoniae [11]): 16 mg/L (≈ 13.9 µM)

SMILES: CC[C@H]1OC(=O)[C@H](C)[C@@H](O[C@H]2C[C@@](C)(OC)[C@@H](OCCNCCOCCOCCNc3cc4c(=O)c(C(=O)O)cn(C5CC5)c4cc3Cl)[C@H](C)O2)[C@H](C)[C@@H](O[C@@H]2O[C@H](C)C[C@H](N(C)C)[C@H]2O)[C@](C)(O)C[C@@H](C)CN(C)[C@H](C)[C@H]2OC(=O)O[C@@]21C
- MIC (Staphylococcus aureus [1]): 32 mg/L (≈ 26.4 µM)
- MIC (Staphylococcus aureus [2]): 64 mg/L (≈ 52.9 µM)
- MIC (Streptococcus pneumoniae [3]): ≤ 0.125 mg/L
- MIC (Staphylococcus aureus [5]): 2 mg/L (≈ 1.65 µM)
- MIC (Streptococcus pyogenes [6]): 0.5 mg/L (≈ 0.413 µM)
- MIC (Streptococcus pyogenes [7]): ≤ 0.125 mg/L
- MIC (Moraxella catarrhalis): 0.5 mg/L (≈ 0.413 µM)
- MIC (Haemophilus influenzae): 1 mg/L (≈ 0.826 µM)
- MIC (Staphylococcus aureus [8]): 2 mg/L (≈ 1.65 µM)
- MIC (Staphylococcus aureus [9]): ≥ 64 mg/L
- MIC (Streptococcus pyogenes [10]): 1 mg/L (≈ 0.826 µM)
- MIC (Streptococcus pneumoniae [11]): 64 mg/L (≈ 52.9 µM)

SMILES: CC[C@H]1OC(=O)[C@H](C)[C@@H](O[C@H]2C[C@@](C)(OC)[C@@H](OCCN3CCN(c4ccc5c(c4)c(=O)c(C(=O)O)cn5CC)CC3)[C@H](C)O2)[C@H](C)[C@@H](O[C@@H]2O[C@H](C)C[C@H](N(C)C)[C@H]2O)[C@](C)(O)C[C@@H](C)CN(C)[C@H](C)[C@@H](O)[C@]1(C)O
- MIC (Staphylococcus aureus [1]): 64 mg/L (≈ 59.5 µM)
- MIC (Staphylococcus aureus [2]): 64 mg/L (≈ 59.5 µM)
- MIC (Streptococcus pneumoniae [3]): ≤ 0.125 mg/L
- MIC (Streptococcus pyogenes [4]): 0.25 mg/L (≈ 0.232 µM)
- MIC (Staphylococcus aureus [5]): 4 mg/L (≈ 3.72 µM)
- MIC (Streptococcus pyogenes [6]): 0.5 mg/L (≈ 0.465 µM)
- MIC (Streptococcus pyogenes [7]): ≤ 0.125 mg/L
- MIC (Moraxella catarrhalis): 4 mg/L (≈ 3.72 µM)
- MIC (Haemophilus influenzae): 8 mg/L (≈ 7.43 µM)
- MIC (Staphylococcus aureus [8]): 2 mg/L (≈ 1.86 µM)
- MIC (Staphylococcus aureus [9]): ≥ 64 mg/L
- MIC (Streptococcus pyogenes [10]): 64 mg/L (≈ 59.5 µM)
- MIC (Streptococcus pneumoniae [11]): 64 mg/L (≈ 59.5 µM)
